Test results published in ChEMBL document CHEMBL5712078, “BRD9 Inhibition, Alone or in Combination with Cytostatic Compounds as a Therapeutic Approach in Rhabdoid Tumors” (Int J Mol Sci, 2017).
The source made the active and inactive calls. The rule behind the calls is not given here.

How the values were obtained:
G-401 [1] = experiment: Induction of cell cycle arrest in human G-401 cells assessed as accumulation of cells at G1 phase incubated for 72 hrs by flow cytometry analysis; type: functional, cell-based; conditions: dose 5-20 µM
In short: (§1)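 72 h DAPI flow-cytometry cell-cycle assay. Chla266 in IMDM/20% FBS seeded at 30,000 cells/mL; G401 in DMEM/10% FBS at 10,000 cells/mL; 1 mL/well, 37 °C, 5% CO2. Next day the medium was replaced with inhibitor at final 0, 5, 10 or 20 µM. Cells were harvested, PBS-washed, and the G1 percentage was read. n ≥ 3, mean ± SD, one-way ANOVA vs control.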

BT-12 [2] = experiment: Induction of apoptosis in human BT-12 cells assessed as necrotic cells incubated for 72 hrs by flow cytometry analysis; type: functional, cell-based; conditions: dose 5-20 µM
In short: (§2)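 Annexin V/PI flow assay. G401 at 10,000 cells/mL and BT12 or Chla266 at 30,000 cells/mL were seeded in 12-well plates. Next day medium was replaced with medium holding I-BRD9 or BI-9564 at 0, 5, 10 or 20 µM final for 72 h. Cells were washed in PBS, stained with FITC-Annexin V and propidium iodide for 15 min in the dark at room temperature, then read by flow cytometry. Percentage of dead cells, n ≥3, mean ± SD, one-way ANOVA versus control.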

CHLA-266 [3] = experiment: Induction of cell cycle arrest in human CHLA-266 cells assessed as accumulation of cells at G1 phase incubated for 72 hrs by flow cytometry analysis; type: functional, cell-based; conditions: dose 5-20 µM; in short: as §1
BT-12 [4] = experiment: Induction of apoptosis in human BT-12 cells assessed as necrotic cells at 5 uM incubated for 72 hrs by flow cytometry analysis (reference value: 10.1+/-2.2%); type: functional; in short: as §2
BT-12 [5] = experiment: Induction of apoptosis in human BT-12 cells assessed as necrotic cells at 10 uM incubated for 72 hrs by flow cytometry analysis (reference value: 10.1+/-2.2%); type: functional; in short: as §2
G-401 [6] = experiment: Induction of apoptosis in human G-401 cells assessed as necrotic cells at 20 uM incubated for 72 hrs by flow cytometry analysis (Rvb= 6.2+/-0.8 %); type: functional; in short: as §2
CHLA-266 [7] = experiment: Induction of apoptosis in human CHLA-266 cells assessed as necrotic cells at 20 uM incubated for 72 hrs by flow cytometry analysis (Rvb= 5.4+/-1.0 %); type: functional; in short: as §2
G-401 [8] = experiment: Induction of apoptosis in human G-401 cells assessed as necrotic cells at 5 uM incubated for 72 hrs by flow cytometry analysis (Rvb= 6.2+/-0.8 %); type: functional; in short: as §2
[9] = Anti-proliferative activity against human KD cells assessed as cell viability incubated for 144 hrs by MTT assay; type: functional, cell-based
In short: (§3)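 MTT proliferation assay. Cells were seeded at 3000 (BT16, KD, G401) or 5000 (BT12, Chla266) cells per well and drug was added after 24 h, final 0.001–100 µM. Read at 72 or 144 h; 144 h wells got fresh medium and drug on day 3. MTT for 3 h, formazan dissolved in isopropanol/0.04 N HCl, absorbance at 570/630 nm. Technical triplicates, ≥3 independent runs, IC50 derived.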

CHLA-266 [10] = experiment: Induction of cell cycle arrest in human CHLA-266 cells assessed as accumulation of cells at G1 phase at 10 uM incubated for 72 hrs by flow cytometry analysis (Rvb =74.1+/-3.2%); type: functional
In short: (§4)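 Cell cycle. Seeding and 72 h treatment as for the apoptosis assay, with I-BRD9 or BI-9564 at 0, 5, 10 or 20 µM final. A 100 µL cell suspension was stained with DAPI and read by flow cytometry. Percentage of cells in G1, n ≥3, mean ± SD, one-way ANOVA versus control.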

BT-12 [11] = experiment: Induction of cell cycle arrest in human BT-12 cells assessed as accumulation of cells at G1 phase at 20 uM incubated for 72 hrs by flow cytometry analysis (reference value: 65+/-3.9%); type: functional; in short: as §4
CHLA-266 [12] = experiment: Induction of apoptosis in human CHLA-266 cells assessed as necrotic cells at 10 uM incubated for 72 hrs by flow cytometry analysis (Rvb= 5.4+/-1.0 %); type: functional; in short: as §2
BT-12 [13] = experiment: Induction of apoptosis in human BT-12 cells assessed as necrotic cells at 20 uM incubated for 72 hrs by flow cytometry analysis (Rvb=10.1+/-2.2%); type: functional; in short: as §2
BT-12 [14] = experiment: Induction of cell cycle arrest in human BT-12 cells assessed as accumulation of cells at G1 phase incubated for 72 hrs by flow cytometry analysis; type: functional, cell-based; conditions: dose 5-20 µM; in short: as §4
G-401 [15] = experiment: Induction of apoptosis in human G-401 cells assessed as necrotic cells incubated for 72 hrs by flow cytometry analysis; type: functional, cell-based; conditions: dose 5-20 µM; in short: as §2
CHLA-266 [16] = experiment: Anti-proliferative activity against human CHLA-266 cells assessed as cell viability incubated for 72 hrs by MTT assay; type: functional, cell-based; conditions: CHLA-266, 72 h; in short: as §3
G-401 [17] = experiment: Induction of apoptosis in human G-401 cells assessed as necrotic cells at 10 uM incubated for 72 hrs by flow cytometry analysis (Rvb= 6.2+/-0.8 %); type: functional; in short: as §2
G-401 [18] = experiment: Induction of cell cycle arrest in human G-401 cells assessed as accumulation of cells at G1 phase at 5 uM incubated for 72 hrs by flow cytometry analysis (reference value: 51.7+/-2%); type: functional; in short: as §1
CHLA-266 [19] = experiment: Induction of cell cycle arrest in human CHLA-266 cells assessed as accumulation of cells at G1 phase at 20 uM incubated for 72 hrs by flow cytometry analysis (reference value: 74.1+/-3.2%); type: functional; in short: as §4
CHLA-266 [20] = experiment: Induction of cell cycle arrest in human CHLA-266 cells assessed as accumulation of cells at G1 phase at 5 uM incubated for 72 hrs by flow cytometry analysis (reference value: 74.1+/-3.2%); type: functional; in short: as §4
BT-12 [21] = experiment: Anti-proliferative activity against human BT-12 cells assessed as cell viability incubated for 144 hrs by MTT assay; type: functional, cell-based; conditions: BT-12, 144 h; in short: as §3
G-401 [22] = experiment: Induction of cell cycle arrest in human G-401 cells assessed as accumulation of cells at G1 phase at 10 uM incubated for 72 hrs by flow cytometry analysis (reference value: 51.7+/-2%); type: functional; in short: as §1
CHLA-266 [23] = experiment: Induction of apoptosis in human CHLA-266 cells assessed as necrotic cells at 5 uM incubated for 72 hrs by flow cytometry analysis (Rvb= 5.4+/-1.0%); type: functional; in short: as §2
[24] = Anti-proliferative activity against human BT-16 cells assessed as cell viability incubated for 72 hrs by MTT assay; type: functional, cell-based; conditions: BT-16, 72 h; in short: as §3
BT-12 [25] = experiment: Induction of cell cycle arrest in human BT-12 cells assessed as accumulation of cells at G1 phase at 5 uM incubated for 72 hrs by flow cytometry analysis (reference value: 65+/-3.9%); type: functional; in short: as §4
CHLA-266 [26] = experiment: Cytotoxicity against human CHLA-266 cells assessed as change in cell viability at 5 to 20 uM treated for 72 hrs; type: functional, cell-based; conditions: dose 5-20 µM; in short: as §2
BT-12 [27] = experiment: Anti-proliferative activity against human BT-12 cells assessed as cell viability incubated for 72 hrs by MTT assay; type: functional, cell-based; conditions: BT-12, 72 h; in short: as §3
G-401 [28] = experiment: Anti-proliferative activity against human G-401 cells assessed as cell viability incubated for 72 hrs by MTT assay; type: functional, cell-based; conditions: G-401, 72 h; in short: as §3
G-401 [29] = experiment: Anti-proliferative activity against human G-401 cells assessed as cell viability incubated for 144 hrs by MTT assay; type: functional, cell-based; conditions: G-401, 144 h; in short: as §3
CHLA-266 [30] = experiment: Induction of apoptosis in human CHLA-266 cells assessed as necrotic cells incubated for 72 hrs by flow cytometry analysis; type: functional, cell-based; conditions: dose 5-20 µM; in short: as §2
CHLA-266 [31] = experiment: Anti-proliferative activity against human CHLA-266 cells assessed as cell viability incubated for 144 hrs by MTT assay; type: functional, cell-based; conditions: CHLA-266, 144 h; in short: as §3
[32] = Anti-proliferative activity against human KD cells assessed as cell viability incubated for 72 hrs by MTT assay; type: functional, cell-based; in short: as §3
BT-12 [33] = experiment: Induction of cell cycle arrest in human BT-12 cells assessed as accumulation of cells at G1 phase at 10 uM incubated for 72 hrs by flow cytometry analysis (reference value: 65+/-3.9%); type: functional; in short: as §4

Compound: COc1cc(-c2cn(C)c(=O)c3cnccc23)c(OC)cc1CN(C)C
- Activity (G-401 [1]): Dose-Dependent Effect
- Activity (BT-12 [2]): Dose-Dependent Effect
- Activity (CHLA-266 [3]): Dose-Dependent Effect
- Activity (BT-12 [4]): 14.2%
- Activity (BT-12 [5]): 15.9%
- Activity (G-401 [6]): 7.6%
- Activity (CHLA-266 [7]): 12.9%
- Activity (G-401 [8]): 6.8%
- IC50 [9]: 10.8 µM
- Activity (CHLA-266 [10]): 81.2%
- Activity (BT-12 [11]): 78.9%
- Activity (CHLA-266 [12]): 11%
- Activity (BT-12 [13]): 17.3%
- Activity (BT-12 [14]): Dose-Dependent Effect
- Activity (G-401 [15]): Dose-Dependent Effect
- IC50 (CHLA-266 [16]): > 100 µM
- Activity (G-401 [17]): 7.3%
- Activity (G-401 [18]): 57.6%
- Activity (CHLA-266 [19]): 83.6%
- Activity (CHLA-266 [20]): 80%
- IC50 (BT-12 [21]): 17.2 µM
- Activity (G-401 [22]): 59.5%
- Activity (CHLA-266 [23]): 10%
- IC50 [24]: 15.9 µM
- Activity (BT-12 [25]): 73.1%
- Activity (CHLA-266 [26]): Active
- IC50 (BT-12 [27]): > 100 µM
- IC50 (G-401 [28]): 12.5 µM
- IC50 (G-401 [29]): 10.8 µM
- Activity (CHLA-266 [30]): Dose-Dependent Effect
- IC50 (CHLA-266 [31]): 33.7 µM
- IC50 [32]: 22.3 µM
- Activity (BT-12 [33]): 74%
